M5 PAM: potentiates acetylcholine response at human M5 receptor | P08912 | CHO-K1 hM5, Fluo-8 calcium, ACh EC20 PAM; 0% = ACh EC20, 100% = ACh EC100 | activation, % at 3 µM | hit rate 0.3% among 360,000;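 active = activation above the run cutoff, the mean activation of all test compounds plus 3 SD, cut at about 18% in these data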
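Assay system: CHO-K1 hM5 cells / Incubation: Fluo-8 loading 80 min at 37 °C plus 30 min room temperature / Technique: Fluo-8 calcium dye fluorescence, kinetic read / Repeats: single replicate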
M5 antag: antagonists of human muscarinic M5 receptor (CHRM5) | CHO-hM5 cells, Fluo-8 calcium fluorescence, ACh EC80 | inhibition, % at 3 µM | P08912 | hit rate 0.59% among 360,000;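 active = inhibition above a per-plate cutoff, the mean of that plate's test compounds plus 3 SD, cut at about 27% in these data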;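 note: 0% = acetylcholine EC80 with DMSO and 100% = DMSO without agonist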
M1 ag: human M1 muscarinic receptor agonism; P11229; CHO-K1 hM1, Fluo-8 calcium fluorescence, agonist mode; 0% DMSO, 100% acetylcholine EC100; activation, % at 3 µM; hit rate 0.33% among 360,000;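 active = activation above the run's mean compound activation plus 3 SD, cut at about 16% in these data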;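 note: peak over basal fluorescence ratio within a 140 s kinetic read after compound addition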
Target sequence (P11229 whole entry, looked up): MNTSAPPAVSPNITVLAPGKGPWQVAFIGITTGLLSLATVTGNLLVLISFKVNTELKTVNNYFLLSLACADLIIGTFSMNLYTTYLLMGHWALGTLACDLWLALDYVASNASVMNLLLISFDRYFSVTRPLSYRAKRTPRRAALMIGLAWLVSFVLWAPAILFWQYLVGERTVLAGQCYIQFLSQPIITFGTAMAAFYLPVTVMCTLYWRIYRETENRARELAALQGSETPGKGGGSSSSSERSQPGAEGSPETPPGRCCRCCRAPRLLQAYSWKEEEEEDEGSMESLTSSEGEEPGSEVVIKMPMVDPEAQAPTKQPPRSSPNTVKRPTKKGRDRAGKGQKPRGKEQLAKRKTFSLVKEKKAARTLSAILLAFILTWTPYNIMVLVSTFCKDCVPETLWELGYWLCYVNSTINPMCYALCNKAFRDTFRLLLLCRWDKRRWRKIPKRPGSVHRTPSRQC
CHRM1 PAM: positive allosteric modulators of human M1 muscarinic receptor; P11229; CHO-K1 hM1, Fluo-8 calcium fluorescence, ACh EC20; 0% = ACh EC20, 100% = maximal ACh; activation, % at 3 µM; hit rate 0.088% among 360,000; AID 588819; in the data active = activation above about 19%, passing the limit was not always enough
M1 antag: antagonists of human M1 muscarinic receptor; P11229; inhibition, % at 3 µM; CHO-K1 hM1, Fluo-8 calcium fluorescence, ACh EC80 antagonist; hit rate 1.3% among 360,000; AID 588852;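 active = percent inhibition above its own plate's cutoff, namely the mean of that plate's compound wells plus 3 SD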;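 note: peak over basal fluorescence ratio during 140 s after agonist addition; 0% = ACh EC80 plus DMSO and 100% = DMSO alone without agonist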
M5 ag: agonists of human muscarinic M5 receptor (CHRM5) | activation, % at 3 µM | hit rate 0.19% among 360,000 | AID 624037 | CHO-K1 hM5 cells, Fluo-8 calcium fluorescence; 0% DMSO wells, 100% maximal acetylcholine response | P08912;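 active = activation above the run's mean over test compounds plus 3 SD, cut at about 23% in these data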;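 note: signal is peak over basal fluorescence ratio across the kinetic read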
Starred values were filed as active, the others as inactive. Shown are actives, neighbours in structure and some others; about 2% of the full set was active somewhere.

Results for COC1OC(COC(=O)c2ccccc2)C(OC(=O)c2ccccc2)C1OC(=O)c1ccccc1 (centres undefined) ?
M5 PAM: -7.6; M5 antag: -1.4; M1 ag: -1.0; CHRM1 PAM: 3.6; M1 antag: 3.0; M5 ag: -3.7

Results for CCc1ccccc1NC(=O)N1C2CCCC1CC(NC(=O)C(C)(C)C)C2 (centres undefined) ?
M5 PAM: -5.3; M5 antag: -3.0; M1 ag: -6.3; CHRM1 PAM: -16.3; M1 antag: 47.8*; M5 ag: -8.0

Results for COc1ccc(-c2c[n+]3c4n2CCCCC4=C(c2ccc(Br)cc2)C3)cc1 ?
M5 PAM: -3.2; M5 antag: 3.3; M1 ag: -14.8; CHRM1 PAM: -27.5; M1 antag: 34.8*; M5 ag: -6.3

Results for C[C@H](CO)N1C[C@H](C)[C@@H](CN(C)S(=O)(=O)c2ccccc2)Oc2ccc(NC(=O)Nc3ccc(C(F)(F)F)cc3)cc2C1=O ?
M5 PAM: -0.7; M5 antag: 5.3; M1 ag: -6.6; CHRM1 PAM: -7.4; M1 antag: 1.3; M5 ag: 0.7

What do the screens show for `CCc1nonc1NC(=O)c1oc2cc(C)c(C)cc2c1C`?
M5 PAM: 12.8; M5 antag: -4.7; M1 ag: -0.1; CHRM1 PAM: 14.5; M1 antag: -19.9; M5 ag: 12.8

How did S=c1[nH]nc(-c2ccncc2)n1/N=C/C(Cl)=C\c1ccccc1 do in these assays?
M5 PAM: 0.5; M5 antag: -12.0; M1 ag: 38.9*; CHRM1 PAM: 0.9; M1 antag: 10.6; M5 ag: 38.0*

What do the screens show for `COc1ccc(NC(=O)[C@@H]2[C@@H]3C(=O)N(C4CCCCC4)C(=O)[C@@H]3C3c4ccccc4C=CN32)cc1` (some centres undefined)?
M5 PAM: 4.1; M5 antag: -0.1; M1 ag: 65.1*; CHRM1 PAM: -15.6; M1 antag: 25.2*; M5 ag: -3.1

What do the screens show for `CNc1cc(-c2cccc(C(=O)N3CCOCC3)c2)ncn1`?
M5 PAM: -1.7; M5 antag: -1.0; M1 ag: -2.4; CHRM1 PAM: 7.8; M1 antag: -17.6; M5 ag: 1.4

How did CCSc1nc2sc3c(c2c(=O)n1C1CCCCC1)CCN(C)C3 do in these assays?
M5 PAM: 1.3; M5 antag: 2.9; M1 ag: -5.6; CHRM1 PAM: -6.3; M1 antag: 5.3; M5 ag: -11.7

What do the screens show for `CCOc1cc(N2CCOCC2)c(OCC)cc1NC(=O)CN1C(=O)NC(CC)(c2ccc(F)cc2)C1=O` (centres undefined)?
M5 PAM: 9.8; M5 antag: -10.5; M1 ag: -0.4; CHRM1 PAM: 14.6; M1 antag: -10.8; M5 ag: 2.6

What do the screens show for `O=C(Nc1ccc(Cl)c(Cl)c1)Nc1ccc(Br)cc1F`?
M5 PAM: -13.9; M5 antag: 30.9*; M1 ag: -0.2; CHRM1 PAM: -19.1; M1 antag: 27.9; M5 ag: 4.4

What do the screens show for `O=C(NCC(c1ccco1)N1CCCCC1)c1ccc(COc2ccc(Cl)cc2)cc1` (centres undefined)?
M5 PAM: -35.8; M5 antag: 24.4; M1 ag: -4.8; CHRM1 PAM: -26.0; M1 antag: 79.5*; M5 ag: -8.1

How did O=C(NCC(c1ccco1)N1CCCC1)c1ccc(S(=O)(=O)Nc2ccccc2F)cc1 (centres undefined) do in these assays?
M5 PAM: -3.1; M5 antag: 6.4; M1 ag: -6.8; CHRM1 PAM: -24.6; M1 antag: 65.5*; M5 ag: -7.6

How did CC(C)Cn1c(-c2csc3c2CCCC3)n[nH]c1=S do in these assays?
M5 PAM: -23.0; M5 antag: 14.7; M1 ag: -14.8; CHRM1 PAM: -34.0; M1 antag: 44.0*; M5 ag: -7.6

Results for O=C(Nc1nnc([C@H]2C[C@H](O)[C@@H](CO)O2)s1)c1ccc(Oc2ccccc2)cc1 ?
M5 PAM: -3.3; M5 antag: 1.0; M1 ag: -5.3; CHRM1 PAM: 3.1; M1 antag: -6.8; M5 ag: -1.0

What do the screens show for `CCOC(=O)N1CCC(N2CCN(S(=O)(=O)c3ccc(C)cc3)CC2)CC1`?
M5 PAM: -3.9; M5 antag: 3.0; M1 ag: 23.5*; CHRM1 PAM: -1.8; M1 antag: -7.2; M5 ag: 2.9

Results for CCc1nnc(NC(=O)CSc2nncc(=O)n2N)s1 ?
M5 PAM: 24.3*; M5 antag: -21.3; M1 ag: 1.4; CHRM1 PAM: 19.0; M1 antag: -19.8; M5 ag: -0.3

Results for Cc1cccc(CCN2C(Nc3ccccc3)=NC[C@@H]2CC(C)C)c1 ?
M5 PAM: -42.8; M5 antag: 14.8; M1 ag: 52.9*; CHRM1 PAM: -36.4; M1 antag: 57.1*; M5 ag: 58.1*

How did CC(C)C(C(=O)N1CCN(Cc2ccccc2)CC1)c1ccccc1 (centres undefined) do in these assays?
M5 PAM: -11.7; M5 antag: 17.9; M1 ag: -7.7; CHRM1 PAM: -28.3; M1 antag: 89.0*; M5 ag: -5.6

How did O=C(c1ccccc1F)N1CCN(Cc2ccc3c(c2)OCO3)CC1 do in these assays?
M5 PAM: -1.6; M5 antag: 7.3; M1 ag: -4.5; CHRM1 PAM: 4.5; M1 antag: -4.3; M5 ag: -1.5

What do the screens show for `CCC(C(=O)NC1CCCC1)n1c(-c2ccnc3ccccc23)nc2ccccc21` (centres undefined)?
M5 PAM: -2.0; M5 antag: 6.5; M5 ag: 1.3

What do the screens show for `Cc1cc(NC(=O)c2cnn3c(C(F)(F)F)cc(-c4ccccc4)nc23)no1`?
M5 PAM: -6.0; M5 antag: 11.4; M1 ag: -10.3; CHRM1 PAM: -17.3; M1 antag: 32.7*; M5 ag: 2.7

What do the screens show for `COCCN1C[C@@H](CO)O[C@@H](n2cnc3c(NC4CCCC4)ncnc32)C1`?
M5 PAM: -3.2; M5 antag: 2.2; M1 ag: -0.7; CHRM1 PAM: 7.4; M1 antag: -6.6; M5 ag: 0.7

Results for CC(C)(O)C#Cc1ccc(CN2CCN(C3CCCCC3)C(CCO)C2)s1 (centres undefined) ?
M5 PAM: 3.6; M5 antag: -1.6; M1 ag: -12.8; CHRM1 PAM: -28.2; M1 antag: 18.3; M5 ag: -8.4

Screens: PubChem, The Scripps Research Institute Molecular Screening Center
